Compound activity: PubChem, several laboratories
GRK2 inh = compounds blocking aptamer binding on GRK2 – biochemical, human GRK2, bead flow cytometry, HTS, primary screen; Beta-adrenergic receptor kinase 1 (Homo sapiens), P25098; inhibition of aptamer binding, % at 10 µM; hit rate 0.59% among 330,000; FAM-aptamer displacement from GRK2; AID 488847, 2010;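 active = inhibition of aptamer binding above 40%, roughly 3 SD of noise, on plates passing a quality check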;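 also: median bead fluorescence of bound FAM aptamer so fluorescent compounds give negative values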
NadD block = inhibitors of S. aureus NadD, primary screen, biochemical, colorimetric, uHTS; hit rate 0.78% among 360,000; inhibition, % at 20 µM; Nicotinate-nucleotide adenylyltransferase NadD (Staphylococcus aureus N315); purified NadD enzyme, colorimetric absorbance read-out; AID 602399, 2012; in the data active = inhibition above about 26%
B2AR ag = beta2AR agonists driving receptor internalization, primary screen, cell-based, FAP fluorogen, flow cytometry | Beta-2 adrenergic receptor (Homo sapiens), P07550 | Am2.2-beta2AR cells | response, % (test concentration not listed) | hit rate 0.43% among 340,000 | AID 504454, 2011;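 active = response above a set limit, near 3 SD of response in nonfluorescent compounds, cut at about 42% in these data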
SENP1 inh = human SENP1 catalytic domain inhibitors, primary screen, biochemical, FRET, uHTS | recombinant SENP1 catalytic domain, CyPet-SUMO1-YPet FRET cleavage | inhibition, % at 10 µM | hit rate 0.21% among 360,000;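 active = inhibition at least 30% at 10 µM, raw YFP signal under a set limit, fluorescence ratio 0.5 to 1.5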;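 also: 0% = enzyme with DMSO and 100% = no enzyme wells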
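Material: hSENP1 catalytic domain, recombinant; medium: Tris pH 8 with BME, BSA, NP40 and catalase; compound: single concentration of 10 µM compound, 0.5% DMSO final; technique: FRET read of cyan and yellow fluorescence; timing: 50 min enzyme reaction, room temperature, light-protected; reagent: SFCypet-SUMO1-SFYpet substrate at 25 nM; control set: no-enzyme low, enzyme-DMSO high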
ABHD5-PLIN5 inh = ABHD5-PLIN5 interaction inhibitors, primary screen, cell lysate, split luciferase complementation, luminescence. Split G. princeps luciferase complementation, 4 h. inhibition, % at 4 µM. hit rate 0.78% among 360,000. Perilipin-5 (Homo sapiens) + 1-acylglycerol-3-phosphate O-acyltransferase ABHD5 (Homo …;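 active = inhibition above the mean inhibition across every tested compound plus 3 SD, cut at about 22% in these data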;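 also: 0% = DMSO only wells and the 100% control is not disclosed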
* hit, by the source's call; · = no result given. Compounds with a hit are over-represented: about 2.5% of the library has one in this group of screens.

SMILES	GRK2 inh	NadD block	B2AR ag	SENP1 inh	ABHD5-PLIN5 inh
O=C(/C=C/c1cccc([N+](=O)[O-])c1)c1ccc2c(c1)OCCO2	0.0	-6.8	1.7	4.2	22.8*
CC[C@]12c3[nH]c4cc(-c5ccco5)ccc4c3CCN1C(=O)[C@@H](CC(=O)NCCc1ccccn1)C[C@@H]2C(=O)N1CCN(C(=O)c2ccco2)CC1	43.0*	-4.3	1.2	-17.8	20.2
COc1ccc(-n2c(COc3cccc4cccnc34)nnc2SCC(=O)O)cc1	0.0	-3.3	-2.0	0.3	-5.5
Cc1ccc(C(=O)Oc2ccc3ccc(=O)oc3c2)cc1	0.0	-2.0	-2.8	-173.2	-5.7
CC(=O)N1CCc2cc(N=NC3=C(O)CC(C)(C)CC3=O)ccc21	5.0	1.2	-36.8	67.3*	2.7
Cc1cc(C)c2c(c1)C(=O)/C(=C/c1ccc(C(=O)O)cc1)CC2	0.0	0.8	·	2.6	13.7
ON=C1c2ccccc2-c2cc(Br)ccc21	·	-1.5	12.2	-2.6	-1.7
COc1ccc(/C=N/Nc2nc(-c3cccc(S(=O)(=O)N4CCCC4)c3)cs2)cc1OC	6.0	11.6	7.1	-4.2	1.8
CSc1nc2ccc3nc(NC(=O)c4ccc(C)cc4)sc3c2s1	4.0	-1.7	4.5	-12.4	-3.5
CC(C)Oc1ccc(/C=N/NC(=O)c2nnn(-c3nonc3N)c2CN(C)c2ccccc2)cc1	0.0	6.4	6.0	2.5	-10.1
CCOC(=O)C1=CN(Cc2ccco2)S(=O)(=O)N(CC)C1c1ccccc1 (centres undefined)	2.0	-2.5	-0.8	0.5	4.4
COC(CNC(=O)c1ccc2c3c(onc13)-c1ccccc1C2=O)OC	5.0	3.1	48.3*	8.2	-9.0
COC(=O)N[C@@H]1C[C@H]2[C@@H]3CC[C@H]4C[C@@H](OC)CC[C@]4(C)[C@H]3CC[C@@]12C	0.0	-6.8	-9.3	2.2	-0.2
COc1ccc(C(=O)Nn2c(CC(C)C)nc3cc(Cl)ccc3c2=O)c(OC)c1	5.0	1.2	-16.0	0.7	-3.1
COc1ccc(C)cc1Nc1n[n+](-c2ccccc2)c(-c2cc([N+](=O)[O-])cc(OC)c2O)s1	0.0	5.6	-80.4	43.3*	-2.5
C=C(C)C(=O)Nc1cccc(C2=NOC3(C2)C[C@@H](C(N)=O)N(C(=O)c2ccc(OC)cc2)C3)c1 (some centres undefined)	95.0*	-9.7	-2.7	20.1	-11.8
CC(NC(=O)/C(C#N)=C/c1ccc([N+](=O)[O-])o1)c1ccccc1 (centres undefined)	1.0	4.1	18.0	-72.7	28.7*
COc1ccccc1-c1cc(C(=O)N2CCOCC2)no1	3.0	-2.6	6.8	3.2	2.4
COc1ccc(C)c2sc(N(CCCN(C)C)C(=O)c3ccc(S(=O)(=O)N4CCc5ccccc5C4)cc3)nc12	0.0	10.0	51.5*	-0.5	16.6
Cc1cc(/C=C(/C#N)c2nc3ccccc3[nH]2)c(C)n1-c1cccc([N+](=O)[O-])c1	0.0	41.4*	21.4	-20.5	-2.7
CSc1ncc(Cl)c(C(=O)Nc2nnc(SC)s2)n1	0.0	-0.3	2.4	1.1	0.9
CCOC(=O)c1cc(-c2ccc(/C=C3/C(=O)NC(=O)C(C#N)=C3C)o2)ccc1Cl	0.0	38.6*	17.2	-27.6	-6.8
COc1ccc(N2C(=O)C(Cl)=C(N3CCCC3)C2=O)cc1	1.0	-2.0	-7.2	5.4	3.8
CC(C)(C)c1ccc(C2CC2C(=O)N/N=C\c2ccc[nH]2)cc1 (centres undefined)	2.0	2.9	54.0*	-4.8	-4.0
COc1ccccc1CCNC(=O)C(=O)Nc1cc2c3c(c1)CC(=O)N3CCC2	2.0	5.0	-1.8	0.5	4.1
COc1ccccc1C(=O)N/C(=C\c1cn(S(=O)(=O)N(C)C)c2ccccc12)C(=O)N1CCN(C)CC1	·	-0.5	·	0.1	5.6
CSCCNC(C)=O	61.0*	·	·	·	·
Cc1ccc2nc(N(CCCN(C)C)C(=O)CCc3ccccc3)sc2c1	0.0	-0.8	13.9	-0.8	22.0*
CN(C)CCCNC(=O)C[C@H]1C[C@H](C(=O)N2CCCCC2)[C@@]2(CCc3ccccc3)c3[nH]c4ccc(Cl)cc4c3CCN2C1=O	0.0	0.2	39.8	1.7	22.0*
